Results from ChEMBL document CHEMBL4229446, “Development of Novel Monoamine Oxidase-B (MAO-B) Inhibitors with Reduced Blood-Brain Barrier Permeability for the Potential Management of Noncentral Nervous System (CNS) Diseases” (J Med Chem, 2018).

How the values were obtained:
[1] = Apparent half-life of the terminal disposition phase in C57BL/6 mouse plasma at 24.5 mg/kg, sc administered as single dose measured 24 hrs by UPLC-MS/MS analysis; format: ADME, organism-based; details: read-out: t1/2 lambda z (converted)
How it was run: (§1)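 15 animals dosed, 3 sacrificed at each of 1, 2, 4, 6 and 24 h. Plasma and brain homogenate were extracted and quantified by UPLC-MS/MS. Parameters came from noncompartmental analysis. Values above or below the limit of quantification, or undetected, were omitted. Kp = AUClast brain/plasma.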

[2] = Ratio of AUClast in brain to plasma in C57BL/6 mouse at 24.5 mg/kg, iv administered as single dose measured 24 hrs by UPLC-MS/MS analysis; format: ADME, organism-based
How it was run: (§2)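 21 animals dosed at 0 min, 3 sacrificed at each of 0, 5, 15, 30 min, 1, 4 and 24 h. Plasma was extracted by protein precipitation with phospholipid removal. Brain was weighed, bead-homogenised in 50 mM ammonium formate and extracted in acidified organic solvent. Quantified by UPLC-MS/MS (MRM). Brain ng/g taken as ng/mL. Parameters came from noncompartmental analysis. Kp = AUClast brain/plasma.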

[3] = AUClast in C57BL/6 mouse plasma at 24.5 mg/kg, po administered as single dose measured 24 hrs by UPLC-MS/MS analysis; format: ADME, organism-based; design: dose 24.5 mg/kg, route oral, time 0 - last; how it was run: as §1
[4] = Tmax in C57BL/6 mouse plasma at 24.5 mg/kg, sc administered as single dose measured 24 hrs by UPLC-MS/MS analysis; format: ADME, organism-based
How it was run: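 Plasma extracted by protein precipitation/phospholipid removal and measured by UPLC-MS/MS (MRM). Parameters by noncompartmental analysis, omitting values outside quantification limits or undetected.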

[5] = Cmax in C57BL/6 mouse plasma at 24.5 mg/kg, po administered as single dose measured 24 hrs by UPLC-MS/MS analysis; format: ADME, organism-based; design: dose 24.5 mg/kg, route oral; how it was run: as §1
[6] = Cmax in C57BL/6 mouse brain at 24.5 mg/kg, po administered as single dose measured 24 hrs by UPLC-MS/MS analysis; format: ADME, organism-based; design: dose 24.5 mg/kg, route oral; how it was run: as §1
[7] = Tmax in C57BL/6 mouse plasma at 24.5 mg/kg, iv administered as single dose measured 24 hrs by UPLC-MS/MS analysis; format: ADME, organism-based
How it was run: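 Plasma cleaned by protein precipitation with phospholipid removal, then UPLC-MS/MS in MRM mode. Tmax obtained by noncompartmental analysis.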

[8] = Tmax in C57BL/6 mouse brain at 24.5 mg/kg, iv administered as single dose measured 24 hrs by UPLC-MS/MS analysis; format: ADME, organism-based
How it was run: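 Brains weighed, portion bead-homogenised in 50 mM ammonium formate, extracted in acidified organic solvent, quantified by UPLC-MS/MS. ng/g taken as ng/mL. Tmax from noncompartmental analysis.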

[9] = Ratio of AUClast in brain to plasma in C57BL/6 mouse at 24.5 mg/kg, sc administered as single dose measured 24 hrs by UPLC-MS/MS analysis; format: ADME, organism-based; how it was run: as §1
[10] = AUClast in C57BL/6 mouse brain at 24.5 mg/kg, iv administered as single dose measured 24 hrs by UPLC-MS/MS analysis; format: ADME, organism-based; design: dose 24.5 mg/kg, route intravenous, time 0 - last; how it was run: as §2
[11] = Ratio of AUClast in brain to plasma in C57BL/6 mouse at 23.4 mg/kg, sc administered as single dose measured 24 hrs by UPLC-MS/MS analysis; format: ADME, organism-based
How it was run: (§3)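 15 animals dosed, 3 killed at each of 1, 2, 4, 6 and 24 h. Plasma and brain homogenate (ammonium formate, acidified organic extraction) assayed by UPLC-MS/MS, brain ng/g taken as ng/mL. Noncompartmental parameters exclude values above/below quantification limit or undetected. Kp = AUClast brain/plasma.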

[12] = molecular target: T1, Amine oxidase [flavin-containing] B (Homo sapiens, UniProt P27338); experiment: Inhibition of human recombinant MAO-B expressed in baculovirus infected BTI-TN-5B1-4 insect cells using benzylamine as substrate preincubated for 1 hr followed by substrate addition and measured after 30 mins by resazurin dye-based fluorescence assay; format: cell-based
T1 sequence (P27338 whole entry): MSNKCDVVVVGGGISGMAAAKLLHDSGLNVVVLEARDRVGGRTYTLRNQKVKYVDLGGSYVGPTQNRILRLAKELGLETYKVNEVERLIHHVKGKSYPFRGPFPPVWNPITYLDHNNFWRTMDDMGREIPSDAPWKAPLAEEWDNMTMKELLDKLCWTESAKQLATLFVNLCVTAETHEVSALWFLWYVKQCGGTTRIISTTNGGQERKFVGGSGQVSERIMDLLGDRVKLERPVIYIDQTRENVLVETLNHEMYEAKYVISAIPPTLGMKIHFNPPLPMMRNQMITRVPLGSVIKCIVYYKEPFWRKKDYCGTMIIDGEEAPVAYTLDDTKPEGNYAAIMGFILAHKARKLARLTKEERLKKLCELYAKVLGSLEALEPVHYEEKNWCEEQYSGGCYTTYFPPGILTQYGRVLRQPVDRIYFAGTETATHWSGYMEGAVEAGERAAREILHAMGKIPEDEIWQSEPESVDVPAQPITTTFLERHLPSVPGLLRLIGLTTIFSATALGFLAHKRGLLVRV

[13] = Apparent half-life of the terminal disposition phase in C57BL/6 mouse brain at 23.4 mg/kg, iv administered as single dose measured 24 hrs by UPLC-MS/MS analysis; format: ADME, organism-based; details: read-out: t1/2 lambda z (converted)
How it was run: (§4)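 21 animals dosed at 0 min, 3 killed per time point (0, 5, 15, 30 min, 1, 4, 24 h). Plasma extracted by protein precipitation/phospholipid removal. Brain homogenized in 50 mM ammonium formate, then extracted in acidified organic solvent. Both quantified by UPLC-MS/MS (MRM), brain ng/g taken as ng/mL. Noncompartmental analysis. Kp = AUClast brain/plasma.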

[14] = Apparent half-life of the terminal disposition phase in C57BL/6 mouse plasma at 23.4 mg/kg, sc administered as single dose measured 24 hrs by UPLC-MS/MS analysis; format: ADME, organism-based; details: read-out: t1/2 lambda z (converted); how it was run: as §3
[15] = AUClast in C57BL/6 mouse brain at 23.4 mg/kg, po administered as single dose measured 24 hrs by UPLC-MS/MS analysis; format: ADME, organism-based; design: dose 23.4 mg/kg, route oral, time 0 - last; how it was run: as §3
[16] = Ratio of AUClast in brain to plasma in C57BL/6 mouse at 23.4 mg/kg, po administered as single dose measured 24 hrs by UPLC-MS/MS analysis; format: ADME, organism-based; how it was run: as §3
[17] = AUClast in C57BL/6 mouse plasma at 23.4 mg/kg, po administered as single dose measured 24 hrs by UPLC-MS/MS analysis; format: ADME, organism-based; design: dose 23.4 mg/kg, time 0 - last, route oral; how it was run: as §3
[18] = Tmax in C57BL/6 mouse plasma at 23.4 mg/kg, iv administered as single dose measured 24 hrs by UPLC-MS/MS analysis; format: ADME, organism-based; how it was run: as §4
[19] = Cmax in C57BL/6 mouse brain at 23.4 mg/kg, po administered as single dose measured 24 hrs by UPLC-MS/MS analysis; format: ADME, organism-based; design: dose 23.4 mg/kg, route oral; how it was run: as §3
[20] = Cmax in C57BL/6 mouse plasma at 23.4 mg/kg, po administered as single dose measured 24 hrs by UPLC-MS/MS analysis; format: ADME, organism-based; design: dose 23.4 mg/kg, route oral; how it was run: as §3
[21] = Tmax in C57BL/6 mouse brain at 23.4 mg/kg, sc administered as single dose measured 24 hrs by UPLC-MS/MS analysis; format: ADME, organism-based; how it was run: as §3
[22] = Apparent half-life of the terminal disposition phase in C57BL/6 mouse plasma at 23.4 mg/kg, iv administered as single dose measured 24 hrs by UPLC-MS/MS analysis; format: ADME, organism-based; details: read-out: t1/2 lambda z (converted); how it was run: as §4

C[C@H](Cc1ccc(OCc2ccc(Br)c(Cl)c2)cc1)N(C)CC(=O)O
half-life [1]: 4.81 h | Kp at 24 h [2]: 0.11 | AUC(0-t) at 24 h [3]: 104000 ng·h/mL | Tmax [4]: 2 h | Cmax [5]: 8530 ng/mL | Cmax [6]: 812 ng/mL | Tmax [7]: 5 min | Tmax [8]: 4 h | Kp at 24 h [9]: 0.19 | AUC(0-t) at 24 h [10]: 10700 ng·h/mL

CN(CC(=O)O)[C@H](CC#N)Cc1ccc(OCc2ccc(Cl)c(Cl)c2)cc1
Kp at 24 h [11]: 0.005 | IC50 [12]: 206 nM | half-life [13]: 0.65 h | half-life [14]: 3.62 h | AUC(0-t) at 24 h [15]: 116 ng·h/mL | Kp at 24 h [16]: 0.002 | AUC(0-t) at 24 h [17]: 73000 ng·h/mL | Tmax [18]: 5 min | Cmax [19]: 91.9 ng/mL | Cmax [20]: 16800 ng/mL | Tmax [21]: 1 h | half-life [22]: 0.74 h
